One compound from ChEMBL document CHEMBL4819117, “Probing cytochrome P450 (CYP) bioactivation with chloromethylindoline bioprecursors derived from the duocarmycin family of compounds” (Bioorg Med Chem, 2021) can be followed below.

In series [1] the test system is EJ. Briefly: Antiproliferative activity against human EJ138 cells assessed as inhibition of cell growth preincubated for 1 hr with human CYP1B1 expressing bactosomes measured after 96 hrs by MTT assay. Format: functional, cell-based. In short, it runs like this:
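Compound (50 μM) incubated 1 h at 37 °C with 20 pmol CYP bactosomes (CYP null, 1A1, 1A2, 1B1 or 3A4) in 2 mM NADPH, 1 mM MgCl₂, Tris-HCl pH 7.4. Metabolites were extracted with acetonitrile, centrifuged, and the supernatant dried and taken up in DMSO. EJ138 cells were exposed 96 h and growth read by MTT assay.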
In general terms: Tetrazolium dyes change colour on reduction, which living cells bring about.

Series [2] is described as follows: Drug metabolism in Wistar rat liver microsomes assessed as CYP-mediated metabolite M16 formation at 0.5 to 23.5 uM prewarmed for 5 mins followed by NADPH addition and measured after 30 mins by HPLC-fluorescence detector analysis. Format: ADME. Conditions: 35 min, dose 0.5-23.5 µM.
Series [3] deals with EJ. The experiment in a line: Potentiation factor, ratio of IC50 for antiproliferative activity against human EJ138 cells preincubated for 1 hr with CYP null bactosomes to IC50 for antiproliferative activity against human EJ138 cells preincubated for 1 hr with human CYP1A2 expressing bactosomes. Format: functional. The procedure, abridged:
(§1)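 Potentiation factor = IC₅₀ in EJ138 given control (CYP null) bactosome extract ÷ IC₅₀ with the named CYP isoform extract. Extracts came from 1 h, 37 °C incubations of 50 μM compound with 20 pmol bactosomes plus 2 mM NADPH, 1 mM MgCl₂, Tris-HCl pH 7.4. Cells were exposed 96 h and read by MTT.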

For series [4], the system named is EJ. The experiment in a line: Potentiation factor, ratio of IC50 for antiproliferative activity against human EJ138 cells preincubated for 1 hr with CYP null bactosomes to IC50 for antiproliferative activity against human EJ138 cells preincubated for 1 hr with human CYP1B1 expressing bactosomes. Format: functional. In short, it runs like this:
as §1

The test system of series [5] is EJ. The experiment in a line: Potentiation factor, ratio of IC50 for antiproliferative activity against human EJ138 cells preincubated for 1 hr with CYP null bactosomes to IC50 for antiproliferative activity against human EJ138 cells preincubated for 1 hr with human CYP3A4 expressing bactosomes. Format: functional. The procedure, abridged: as §1
Series [6] deals with T1, Cytochrome P450 1A1 (Homo sapiens, UniProt P04798).
T1 sequence (P04798 whole entry): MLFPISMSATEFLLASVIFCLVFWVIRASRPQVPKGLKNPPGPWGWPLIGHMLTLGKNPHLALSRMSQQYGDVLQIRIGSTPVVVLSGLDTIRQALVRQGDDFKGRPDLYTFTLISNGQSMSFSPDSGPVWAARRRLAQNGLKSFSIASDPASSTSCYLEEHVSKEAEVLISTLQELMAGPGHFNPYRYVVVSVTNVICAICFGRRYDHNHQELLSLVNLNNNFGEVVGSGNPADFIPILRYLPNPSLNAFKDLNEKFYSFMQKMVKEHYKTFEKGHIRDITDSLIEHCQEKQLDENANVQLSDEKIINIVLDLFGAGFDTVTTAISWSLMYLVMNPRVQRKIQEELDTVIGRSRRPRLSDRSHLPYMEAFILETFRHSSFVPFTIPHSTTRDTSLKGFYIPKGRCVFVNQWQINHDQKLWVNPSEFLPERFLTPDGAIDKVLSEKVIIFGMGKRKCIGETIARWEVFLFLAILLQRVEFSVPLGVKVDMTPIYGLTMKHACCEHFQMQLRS
The experiment in a line: Drug metabolism assessed as human CYP1A1 expressed in bactosomes assessed as metabolite M2 with m/z 357.1 formation measured after 1 hr by LC-MS analysis. It is filed as ADME. As to conditions: recombinant enzyme.

The target in series [7] is T1, Cytochrome P450 1A1. The experiment in a line: Drug metabolism assessed as human CYP1A1 expressed in bactosomes assessed as metabolite M3 with m/z 339.1 formation measured after 1 hr by LC-MS analysis. Format: ADME. As to conditions: recombinant enzyme.
The next series deals with T2, Cytochrome P450 1A2 (Homo sapiens, UniProt P05177).
T2 sequence (P05177 whole entry): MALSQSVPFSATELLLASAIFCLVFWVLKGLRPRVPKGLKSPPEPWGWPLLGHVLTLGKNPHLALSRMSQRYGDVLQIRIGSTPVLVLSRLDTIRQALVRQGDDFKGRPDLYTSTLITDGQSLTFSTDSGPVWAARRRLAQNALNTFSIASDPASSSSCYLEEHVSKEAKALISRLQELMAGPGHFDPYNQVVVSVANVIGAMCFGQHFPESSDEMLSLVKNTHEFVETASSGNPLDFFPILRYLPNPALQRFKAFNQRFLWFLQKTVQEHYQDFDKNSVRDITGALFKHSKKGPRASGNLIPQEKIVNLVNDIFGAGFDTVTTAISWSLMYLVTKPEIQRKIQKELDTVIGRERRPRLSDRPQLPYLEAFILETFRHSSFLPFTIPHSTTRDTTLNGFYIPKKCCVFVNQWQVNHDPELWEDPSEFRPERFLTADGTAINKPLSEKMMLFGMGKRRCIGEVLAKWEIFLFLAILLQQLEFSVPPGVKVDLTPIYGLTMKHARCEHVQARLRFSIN
Briefly: Drug metabolism assessed as human CYP1A2 expressed in bactosomes assessed as (3-(chloromethyl)-6-hydroxyindolin-1-yl)(5-methoxy-1H-indol-2-yl)methanone formation measured after 1 hr by LC-MS analysis. Format: ADME. Conditions: recombinant enzyme.

The target of series [8] is T1, Cytochrome P450 1A1. Briefly: Drug metabolism assessed as recombinant human CYP1A1-mediated metabolite M3 with m/z 339.1 formation at 50 uM incubated for 1 hr in presence of reconstituted protein system by LC-MS analysis. As to conditions: recombinant enzyme. Format: ADME. In short, it runs like this: (§2)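 Substrate (50 μM) incubated at 37 °C with human recombinant CYP1A1 in a reconstituted system: NADPH cytochrome P450 reductase, freshly prepared DLPC (240 μM), 100 mM potassium phosphate pH 7.4. Reaction was started with NADPH (1 mM final) and aliquots quenched into dichloromethane over 60 min. Metabolites were profiled by HPLC with photodiode array and ESI⁺ quadrupole MS.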

The target of series [9] is T1, Cytochrome P450 1A1. Briefly: Drug metabolism assessed as recombinant human CYP1A1-mediated metabolite M4 with m/z 327.1 formation at 50 uM incubated for 1 hr in presence of reconstituted protein system by LC-MS analysis. It is filed as ADME. As to conditions: recombinant enzyme. The procedure, abridged: as §2
The target in series [10] is T1, Cytochrome P450 1A1. Briefly: Drug metabolism assessed as recombinant human CYP1A1-mediated metabolite M5 with m/z 355.1 formation at 50 uM incubated for 1 hr in presence of reconstituted protein system by LC-MS analysis. It is filed as ADME. As to conditions: recombinant enzyme. In short, it runs like this: as §2
Series [11] can be described thus: Drug metabolism in Wistar rat liver microsomes assessed as CYP-mediated metabolite M22 formation at 0.5 to 23.5 uM prewarmed for 5 mins followed by NADPH addition and measured after 30 mins by HPLC-fluorescence detector analysis. Conditions: 35 min, dose 0.5-23.5 µM. It is filed as ADME. In general terms: Liver microsomes are a subcellular fraction often used to study metabolism.

For series [12], the system named is Cytochrome P450. The experiment in a line: Drug metabolism in human liver microsomes assessed as CYP-mediated metabolite M22 formation at 0.5 to 23.5 uM prewarmed for 5 mins followed by NADPH addition and measured after 30 mins by HPLC-fluorescence detector analysis. Conditions: 35 min, dose 0.5-23.5 µM. Format: ADME.
The subject of series [13] is Cytochrome P450. Briefly: Drug metabolism in human liver microsomes assessed as CYP-mediated metabolite M23 formation at 0.5 to 23.5 uM prewarmed for 5 mins followed by NADPH addition and measured after 30 mins by HPLC-fluorescence detector analysis. Format: ADME. As to conditions: 35 min, dose 0.5-23.5 µM.

With `COc1ccc2[nH]c(C(=O)N3CC(CCl)c4ccccc43)cc2c1` (centres undefined), the IC50 (commonly the midpoint of a concentration-inhibition curve) with EJ [1] came to 13.5 µM. In addition, the Drug metabolism entry in series [2] is given as “Metabolite_Detected”; at Cytochrome P450 1A1 [6] it was “Metabolite_Detected”; at Cytochrome P450 1A1 [7] it was “Metabolite_Detected”; at Cytochrome P450 1A2, “Metabolite_Notdetected”; on Cytochrome P450 1A1 [8], “Metabolite_Detected”; on Cytochrome P450 1A1 [9], “Metabolite_Detected”. In addition, the Drug metabolism result (on Cytochrome P450 1A1 [10]; in series [11]; with Cytochrome P450 [12]; in the series on Cytochrome P450 [13]) was “Metabolite_Detected” throughout. The entries for the “Ratio IC50” value in the series on EJ [3], with EJ [4] and in the series on EJ [5] were 9.1, 1.3 and 0.9, respectively.
